{"source": "paper PMC7114156", "about": "(Antiviral Research, 2009)", "key": {"SV40 strain Pa-57": {"tested_on": "SV40 strain Pa-57", "assay": "SV40 assay: SV40 replication in Vero cells, viral DNA by qPCR", "format": "cell-based", "settings": "ratio proportional to viral DNA per cell", "procedure,_shortened": "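Vero cells at 2 × 10^4 cells/well were allowed to adhere for 4 h. They were infected with SV40 strain Pa-57 at MOI 0.1 for 2 h. Inoculum was removed and test compound added at 100 to 0.003 μM for 3 days. SV40 DNA was read by qPCR, and growth by MTS in parallel on uninfected cells. The SV40 DNA/MTS ratio was expressed as % of untreated control.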"}, "[1]": {"assay": "Growth of activated primary CD4 T cells, CTG", "format": "cell-based", "settings": "human, CC50, host primary cell growth"}, "Jurkat": {"tested_on": "Jurkat", "assay": "Growth of Jurkat, MTS", "format": "cell-based, human", "settings": "72 h", "procedure,_shortened": "(§1)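 Cells were plated in 96-well plates in medium holding serial dilutions of test compound, 1 nM to 10 μM, with DMSO ≤1% (v/v) final. Growth was read by MTS after 72 h at 37 °C: 2 h with reagent plus phenazine methosulfate, then A490. K and Imax came from a fit to a modified Hill equation. Vero cells are African Green monkey.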"}, "HKC/HPV16 cells": {"tested_on": "HKC/HPV16 cells", "assay": "Growth of HKC/HPV16 cells, MTS", "format": "cell-based, human"}, "human keratinocyte (HKC)": {"tested_on": "human keratinocyte (HKC)", "assay": "Growth of uninfected human keratinocytes", "format": "cell-based", "settings": "4 days", "procedure,_shortened": "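W12-20850 cells were seeded at 7.5 × 10^3 cells/well into 96-well plates containing test compound, 100 to 0.001 μM. Plates were held 4 days at 37 °C, 5% CO2. Growth was read by MTS (A490), and HPV16 DNA was then measured from the same cells. Uninfected human keratinocytes were run in parallel and read by MTS.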"}, "W12 cells": {"tested_on": "W12 cells", "assay": "Apoptosis assay", "format": "cell-based, human", "settings": "W12, 40 h exposure", "procedure,_shortened": "(§2)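 Apoptosis read as cytoplasmic histone-associated DNA fragments with a Cell Death Detection ELISA kit. Exposure was 20 h for IM9 and MT4 and 40 h for W12 and U937. A405 was read kinetically at 30 °C, and the rate per hour came from linear regression of the linear portion. A Fas-activating antibody was the positive control.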"}, "EBV": {"tested_on": "EBV", "assay": "Lytic replication of EBV induced by sodium butyrate and PMA in P3HR1 cells", "format": "cell-based"}, "[2]": {"assay": "Growth of WI38 fibroblasts, MTS", "format": "cell-based", "settings": "human", "procedure,_shortened": "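Primary cells were plated in 96-well plates with serial dilutions of test compound, 3 nM to 100 μM, for 72 h at 37 °C. Read-out was CTG for resting B and CD4 T cells and MTS for PBMC, WI38 and HUVEC. Purity was 90–95% for B cells and 97% for CD4 cells. Activated PBMCs were stimulated with phytohemagglutinin plus IL2.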"}, "IM9 cells": {"tested_on": "IM9 cells", "assay": "Growth of IM9 cell line", "format": "cell-based, human"}, "HPV-16": {"tested_on": "HPV-16", "assay": "HPV DNA by qPCR in HKC/HPV16 cells", "format": "cell-based"}, "SiHa": {"tested_on": "SiHa", "assay": "Growth of SiHa", "format": "cell-based, human", "settings": "72 h", "procedure,_shortened": "(§3)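 Cell lines carrying integrated viral genomes were plated in 96-well plates in medium with test compound. Growth was read by ATP luminescence (CellTiter-Glo) for HEK293 and WI38 VA13, and by MTS reduction (A490 after 2 h at 37 °C) for Namalwa, W12 20861, SiHa, Caski and HeLa. K and Imax came from a fit to a modified Hill equation.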"}, "U937": {"tested_on": "U937", "assay": "Growth of U937, MTS", "format": "cell-based, human", "procedure,_shortened": "as §1"}, "Namalwa": {"tested_on": "Namalwa", "assay": "Growth of Namalwa", "format": "cell-based, human", "settings": "72 h", "procedure,_shortened": "as §3"}, "WI38 VA13": {"tested_on": "WI38 VA13", "assay": "Growth of WI38 VA13", "format": "cell-based, human", "procedure,_shortened": "as §3"}, "BJAB": {"tested_on": "BJAB", "assay": "Growth of BJAB, MTS", "format": "cell-based, human", "settings": "72 h", "procedure,_shortened": "as §1"}, "HEK293": {"tested_on": "HEK293", "assay": "Growth of HEK293", "format": "cell-based, human", "procedure,_shortened": "as §3"}, "immortalized cell lines": {"tested_on": "immortalized cell lines", "assay": "Growth of immortalized cell lines", "format": "cell-based"}, "Caski": {"tested_on": "Caski", "assay": "Growth of Caski", "format": "cell-based, human", "settings": "72 h", "procedure,_shortened": "as §3"}, "[3]": {"tested_on": "cell lines immortalized by non-viral transformation events", "assay": "Growth of cell lines immortalized by non-viral transformation events", "format": "cell-based", "settings": "Homo sapiens, read-out: Median effect concentrations, range", "procedure,_shortened": "as §1"}, "[4]": {"assay": "Bone marrow toxicity assay, erythroid progenitors", "format": "cell-based", "settings": "human, erythroid bone marrow progenitor cells"}, "W12-20850 cells": {"tested_on": "W12-20850 cells", "assay": "Growth of W12-20850 cells, MTS", "format": "cell-based, human", "procedure,_shortened": "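For the time course, test compound was added at time zero to cells growing in 96-well plates. Growth was followed as rate of MTS reduction over 3 days from day zero, with untreated controls alongside.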"}, "HeLa": {"tested_on": "HeLa", "assay": "Growth of HeLa", "format": "cell-based, human", "settings": "72 h", "procedure,_shortened": "as §3"}, "MT4 cells": {"tested_on": "MT4 cells", "assay": "Apoptosis assay", "format": "cell-based, human", "settings": "MT4, 20 h exposure", "procedure,_shortened": "as §2"}, "HIV-1": {"tested_on": "HIV-1", "assay": "HIV-1 infection in PBMCs", "format": "cell-based"}, "U937 cells": {"tested_on": "U937 cells", "assay": "Apoptosis assay", "format": "cell-based, human", "settings": "U937, 40 h exposure", "procedure,_shortened": "as §2"}, "[5]": {"settings": "Homo sapiens, read-out: K, growth, MTS"}, "[6]": {"settings": "Homo sapiens, read-out: K, Growth, MTS"}}, "note": "Several values for one entry are separate records, joined by “and”; a condition that tells them apart may be missing. Equal entries are not always repeated."}
{"smiles": "O=C(N[C@@H]1CCCc2c1[nH]c1ccc(Cl)cc21)c1ccccn1", "note": "[GSK983, N-[(1R)-6-Chloro-2,3,4,9-tetrahydro-1H-carbazol-1-yl]-2-pyridinecarboxamide]", "values": [{"measurement": "Imax for reduction of the ratio SV40 DNA / MTS activity of Vero cells", "setting": "SV40 strain Pa-57", "value": "79 ± 2", "unit": "%"}, {"measurement": "K for reduction of the ratio SV40 DNA / MTS activity of Vero cells", "setting": "SV40 strain Pa-57", "value": "12 ± 2", "unit": "nM"}, {"measurement": "CC50 at 72 h", "setting": "[1]", "value": 57, "unit": "µM"}, {"measurement": "EC50", "setting": "Jurkat; [5]", "value": "0.052 ± 0.003", "unit": "µM"}, {"measurement": "Imax, Growth, MTS", "setting": "Jurkat; T lymphoblast", "value": "51 ± 1", "unit": "%"}, {"measurement": "Imax, Growth, MTS", "setting": "HKC/HPV16 cells; HKC/HPV16", "value": "59 ± 1", "unit": "%"}, {"measurement": "EC50", "setting": "HKC/HPV16 cells; [6]", "value": "0.003 ± 0.0004", "unit": "µM"}, {"measurement": "Imax, Growth, MTS", "setting": "human keratinocyte (HKC)", "value": "∼100%"}, {"measurement": "K, Growth, MTS", "setting": "human keratinocyte (HKC)", "value": "40,000 ± 11,800 nM"}, {"measurement": "Apoptosis", "setting": "W12 cells", "value": "apoptosis did not occur"}, {"measurement": "Susceptibility of lytic replication of EBV", "setting": "EBV; at concentrations below 1 μM", "value": "not susceptible"}, {"measurement": "Inhibition of lytic replication of EBV below 10 μM", "setting": "EBV; below 10 μM, data not shown", "value": "No significant inhibition"}, {"measurement": "Inhibition of lytic replication of EBV", "setting": "EBV; induced by sodium butyrate and PMA in P3HR1 cells, data not shown", "value": "did not inhibit"}, {"measurement": "CC50 at 72 h", "setting": "[2]", "value": 90, "unit": "µM"}, {"measurement": "EC50", "setting": "IM9 cells; Homo sapiens, IM-9, 72 h, read-out: K, cell line growth", "value": "0.016 ± 0.002", "unit": "µM"}, {"measurement": "Selectivity index", "setting": "IM9 cells; IM9 (EBV) vs activated B cell", "value": ">620 ± 80"}, {"measurement": "Outcome of growth inhibition over time", "setting": "IM9 cells; IM9, 3 days, higher concentrations", "value": "cell death"}, {"measurement": "Imax, HPV DNA, qPCR", "setting": "HPV-16; HKC/HPV16, HPV type 16", "value": "89 ± 2", "unit": "%"}, {"measurement": "Selectivity index", "setting": "HPV-16; HPV DNA qPCR in HKC/HPV16 vs HKC", "value": "18,000 ± 5,600"}, {"measurement": "EC50", "setting": "HPV-16; Human papillomavirus 16, read-out: K, HPV DNA, qPCR", "value": "0.0022 ± 0.0002", "unit": "µM"}, {"measurement": "Imax, Growth, MTS", "setting": "SiHa; HPV16 integrated", "value": "39 ± 1.6", "unit": "%"}, {"measurement": "EC50", "setting": "SiHa; [6]", "value": "0.037 ± 0.006", "unit": "µM"}, {"measurement": "EC50", "setting": "U937; Homo sapiens, U-937, 72 h, read-out: K, growth, MTS", "value": "0.026 ± 0.004", "unit": "µM"}, {"measurement": "Outcome of growth inhibition over time", "setting": "U937; U937, 3 days, rate of MTS reduction", "value": "cytostasis"}, {"measurement": "Imax, Growth, MTS", "setting": "U937; U937, monocyte, 72 h", "value": "55 ± 2", "unit": "%"}, {"measurement": "EC50", "setting": "Namalwa; [6]", "value": "0.01 ± 0.002", "unit": "µM"}, {"measurement": "Imax, Growth, MTS", "setting": "Namalwa; Namalwa, EBV integrated", "value": "66% and 66 ± 2.5%"}, {"measurement": "EC50", "setting": "WI38 VA13; Homo sapiens, WI-38 VA13, 72 h, read-out: K, Growth, CTG", "value": "0.016 ± 0.005", "unit": "µM"}, {"measurement": "Imax, Growth, CTG", "setting": "WI38 VA13; WI38 VA13, SV40 integrated, 72 h", "value": "28% and 28 ± 2%"}, {"measurement": "Imax, Growth, MTS", "setting": "BJAB; B lymphoblast", "value": "84 ± 1.5", "unit": "%"}, {"measurement": "EC50", "setting": "BJAB; [5]", "value": "0.009 ± 0.0006", "unit": "µM"}, {"measurement": "Imax, Growth, CTG", "setting": "HEK293; HEK293, Adenovirus 5 integrated, 72 h", "value": "52 ± 2", "unit": "%"}, {"measurement": "EC50", "setting": "HEK293; Homo sapiens, HEK293, 72 h, read-out: K, Growth, CTG", "value": "0.012 ± 0.002", "unit": "µM"}, {"measurement": "Selectivity index", "setting": "immortalized cell lines; EBV and HTLV-1 viral-immortalized cell lines vs related primary cells", "value": "approximately 1000"}, {"measurement": "Time after addition of the compound until reduction in growth rate", "setting": "immortalized cell lines; W12, U937 and IM9 growth curves", "value": "approximately 24 h"}, {"measurement": "Concentrations at which apoptosis or cytostasis is induced", "setting": "immortalized cell lines; depending on the cell line", "value": "over 20 nM"}, {"measurement": "EC50", "setting": "immortalized cell lines; read-out: EC50 values, growth of cell lines immortalized by HTLV-1, EBV, HPV, SV40 and Ad-5", "value": "0.01 to 0.04", "unit": "µM"}, {"measurement": "Imax, Growth, MTS", "setting": "Caski; Caski, HPV16 integrated", "value": "33 ± 1.5", "unit": "%"}, {"measurement": "EC50", "setting": "Caski; Homo sapiens, Ca-Ski, read-out: K, Growth, MTS", "value": "0.032 ± 0.006", "unit": "µM"}, {"measurement": "EC50", "setting": "[3]", "value": "0.01 to 0.05", "unit": "µM"}, {"measurement": "CC50", "setting": "[4]", "value": "> 10", "unit": "µM"}, {"measurement": "EC50", "setting": "W12-20850 cells; Homo sapiens, W12-20850, 96 h, read-out: K, Growth, MTS", "value": "0.011 ± 0.002", "unit": "µM"}, {"measurement": "Outcome of growth inhibition over time", "setting": "W12-20850 cells; W12, 3 days, rate of MTS reduction", "value": "cytostasis"}, {"measurement": "Imax, Growth, MTS", "setting": "W12-20850 cells; W12-20850, 4 days", "value": "60% and 60 ± 7%"}, {"measurement": "Imax, Growth, MTS", "setting": "HeLa; HPV 18 integrated", "value": "50 ± 0.8", "unit": "%"}, {"measurement": "EC50", "setting": "HeLa; [6]", "value": "0.02 ± 0.002", "unit": "µM"}, {"measurement": "Apoptosis", "setting": "MT4 cells", "value": "induced apoptosis"}, {"measurement": "Susceptibility of HIV", "setting": "HIV-1; at concentrations below 1 μM", "value": "not susceptible"}, {"measurement": "Inhibition of HIV-1 infection in PBMCs", "setting": "HIV-1; concentration range 1 nM to 100 μM", "value": "50% inhibition in the micromolar range"}, {"measurement": "Apoptosis", "setting": "U937 cells", "value": "apoptosis did not occur"}]}
